Laboratory results as given in ChEMBL document CHEMBL3817731, “Synthesis and investigation of novel benzimidazole derivatives as antifungal agents” (Bioorg Med Chem, 2016).
≈ marks a conversion by molar mass, not a printed value.

How the values were obtained:
Candida albicans [1] = assay: Antifungal activity against Candida albicans ATCC MYA-90819 after 48 hrs by CLSI M27-A3 method; type: functional; details: ATCC MYA-90819, 48 h
Candida albicans [2] = assay: Antifungal activity against Candida albicans ATCC 10231 after 48 hrs by CLSI M27-A3 method; type: functional; details: ATCC 10231, 48 h
Pichia kudriavzevii = assay: Antifungal activity against Candida krusei ATCC 6258 after 48 hrs by CLSI M27-A3 method; type: functional; details: ATCC 6258, 48 h
Candida parapsilosis = assay: Antifungal activity against Candida parapsilosis ATCC 22019 after 48 hrs by CLSI M27-A3 method; type: functional; details: Lodderomyces parapsilosis, ATCC 22019, 48 h
Aspergillus flavus = assay: Antifungal activity against Aspergillus flavus ATCC MYA-3631 after 48 hrs by CLSI M38-A2 method; type: functional; details: ATCC MYA-3631, 48 h
Aspergillus terreus = assay: Antifungal activity against Aspergillus terreus ATCC MYA3633 after 48 hrs by CLSI M38-A2 method; type: functional; details: ATCC MYA3633, 48 h
Candida albicans [3] = assay: Antifungal activity against Candida albicans ATCC 64124 after 48 hrs by CLSI M27-A3 method; type: functional; details: ATCC 64124, 48 h
Nakaseomyces glabratus = assay: Antifungal activity against Candida glabrata ATCC 2001 after 48 hrs by CLSI M27-A3 method; type: functional; details: CBS 138, 48 h
Candida albicans [4] = assay: Antifungal activity against Candida albicans ATCC MYA-1237 after 48 hrs by CLSI M27-A3 method; type: functional; details: ATCC MYA-1237, 48 h
Candida albicans [5] = assay: Antifungal activity against Candida albicans ATCC MYA-2876 after 48 hrs by CLSI M27-A3 method; type: functional; details: ATCC MYA-2876, 48 h
Aspergillus nidulans = assay: Antifungal activity against Aspergillus nidulans ATCC 38163 after 48 hrs by CLSI M38-A2 method; type: functional; details: ATCC 38163, 48 h
Candida albicans [6] = assay: Antifungal activity against Candida albicans ATCC MYA-1003 after 48 hrs by CLSI M27-A3 method; type: functional; details: ATCC MYA-1003, 48 h
Candida albicans [7] = assay: Antifungal activity against Candida albicans ATCC MYA-2310 after 48 hrs by CLSI M27-A3 method; type: functional; details: ATCC MYA-2310, 48 h
A549 = assay: Cytotoxicity against human A549 cells assessed as reduction in cell survival after 24 hrs by resazurin assay; type: cell-based; details: A549, 24 h
Outline: (§1)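 Human A549 cells treated 24 h; BEAS 2B cells treated 6 h or 24 h. DMSO-treated cells served as negative control and Triton X-treated cells as positive control. Read-out was cell survival.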

[8] = Cytotoxicity against human BEAS2B cells assessed as reduction in cell survival after 24 hrs by resazurin assay; type: cell-based; details: BEAS-2B; outline: as §1
[9] = Cytotoxicity against human BEAS2B cells assessed as reduction in cell survival after 6 hrs by resazurin assay; type: cell-based; details: beas-2b; outline: as §1

| SMILES | MIC (Candida albicans [1]) [µg/mL] | MIC (Candida albicans [2]) [µg/mL] | MIC (Pichia kudriavzevii) [µg/mL] | MIC (Candida parapsilosis) [µg/mL] | MIC (Aspergillus flavus) [µg/mL] | MIC (Aspergillus terreus) [µg/mL] | MIC (Candida albicans [3]) [µg/mL] | MIC (Nakaseomyces glabratus) [µg/mL] | MIC (Candida albicans [4]) [µg/mL] | MIC (Candida albicans [5]) [µg/mL] | MIC (Aspergillus nidulans) [µg/mL] | MIC (Candida albicans [6]) [µg/mL] | MIC (Candida albicans [7]) [µg/mL] | IC50 (A549) [µg/mL] | IC50 [8] [µg/mL] | Activity [9] |
| --- | --- | --- | --- | --- | --- | --- | --- | --- | --- | --- | --- | --- | --- | --- | --- | --- |
| CN1CCN(c2ccc3nc(-c4ccc5nc(-c6ccc(OCCO)cc6)[nH]c5c4)[nH]c3c2)CC1 | > 31.2 | > 31.2 | 7.8 (≈ 16.6 µM) | 15.6 (≈ 33.3 µM) | 31.2 (≈ 66.6 µM) | 15.6 (≈ 33.3 µM) | > 31.2 | 31.2 (≈ 66.6 µM) | > 31.2 | 31.2 (≈ 66.6 µM) | 15.6 (≈ 33.3 µM) | 31.2 (≈ 66.6 µM) | 31.2 (≈ 66.6 µM) | – | – | – |
| COc1ccc(-c2nc3cc(-c4nc5cc(N6CCN(C)CC6)ccc5[nH]4)ccc3[nH]2)cc1 | 15.6 (≈ 35.6 µM) | 15.6 (≈ 35.6 µM) | 31.2 (≈ 71.1 µM) | 3.9 (≈ 8.89 µM) | 31.2 (≈ 71.1 µM) | 15.6 (≈ 35.6 µM) | 31.2 (≈ 71.1 µM) | 3.9 (≈ 8.89 µM) | 15.6 (≈ 35.6 µM) | 15.6 (≈ 35.6 µM) | 15.6 (≈ 35.6 µM) | > 31.2 | 7.8 (≈ 17.8 µM) | 0.98 (≈ 2.23 µM) | 1.95 (≈ 4.45 µM) | Non-toxic |
| CN1CCN(c2ccc3nc(-c4ccc5nc(-c6ccc(OCCOCCO)cc6)[nH]c5c4)[nH]c3c2)CC1 | > 31.2 | > 31.2 | 7.8 (≈ 15.2 µM) | 31.2 (≈ 60.9 µM) | > 31.2 | > 31.2 | > 31.2 | > 31.2 | > 31.2 | > 31.2 | > 31.2 | > 31.2 | > 31.2 | – | – | – |
| CCCN1CCN(c2ccc3nc(-c4ccc5nc(-c6ccc(O)cc6)[nH]c5c4)[nH]c3c2)CC1 | 31.2 (≈ 68.9 µM) | 31.2 (≈ 68.9 µM) | 31.2 (≈ 68.9 µM) | 7.8 (≈ 17.2 µM) | > 31.2 | 15.6 (≈ 34.5 µM) | 31.2 (≈ 68.9 µM) | 7.8 (≈ 17.2 µM) | 31.2 (≈ 68.9 µM) | 31.2 (≈ 68.9 µM) | 7.8 (≈ 17.2 µM) | 31.2 (≈ 68.9 µM) | 31.2 (≈ 68.9 µM) | – | – | – |
| CCCCCN1CCN(c2ccc3nc(-c4ccc5nc(-c6ccc(OC)cc6)[nH]c5c4)[nH]c3c2)CC1 | > 31.2 | > 31.2 | > 31.2 | 15.6 (≈ 31.5 µM) | > 31.2 | > 31.2 | > 31.2 | > 31.2 | > 31.2 | > 31.2 | > 31.2 | > 31.2 | > 31.2 | – | – | – |
| CC[C@@H]([C@H](C)O)n1ncn(-c2ccc(N3CCN(c4ccc(OC[C@@H]5CO[C@@](Cn6cncn6)(c6ccc(F)cc6F)C5)cc4)CC3)cc2)c1=O [POSACONAZOLE] | 31.2 (≈ 44.5 µM) | 0.5 (≈ 0.713 µM) | 0.06 (≈ 0.0856 µM) | < 0.03 | 0.24 (≈ 0.342 µM) | 0.48 (≈ 0.685 µM) | > 62.5 | 0.12 (≈ 0.171 µM) | 15.6 (≈ 22.3 µM) | 7.8 (≈ 11.1 µM) | 0.195 (≈ 0.278 µM) | 15.6 (≈ 22.3 µM) | 31.2 (≈ 44.5 µM) | – | – | – |
| CCOc1ccc(-c2nc3ccc(-c4nc5ccc(N6CCN(CC)CC6)cc5[nH]4)cc3[nH]2)cc1 | 15.6 (≈ 33.4 µM) | 15.6 (≈ 33.4 µM) | 15.6 (≈ 33.4 µM) | 3.9 (≈ 8.36 µM) | > 31.2 | 15.6 (≈ 33.4 µM) | 15.6 (≈ 33.4 µM) | 31.2 (≈ 66.9 µM) | 15.6 (≈ 33.4 µM) | 15.6 (≈ 33.4 µM) | 15.6 (≈ 33.4 µM) | > 31.2 | 15.6 (≈ 33.4 µM) | – | – | – |
| CCC(C)n1ncn(-c2ccc(N3CCN(c4ccc(OCC5COC(Cn6cncn6)(c6ccc(Cl)cc6Cl)O5)cc4)CC3)cc2)c1=O (centres undefined) [ITRACONAZOLE] | 31.2 (≈ 44.2 µM) | 0.5 (≈ 0.709 µM) | 0.48 (≈ 0.68 µM) | 0.12 (≈ 0.17 µM) | 0.48 (≈ 0.68 µM) | 0.975 (≈ 1.38 µM) | > 62.5 | – | 31.2 (≈ 44.2 µM) | 7.8 (≈ 11.1 µM) | 0.195 (≈ 0.276 µM) | 31.2 (≈ 44.2 µM) | 31.2 (≈ 44.2 µM) | – | – | – |
| CCCN1CCN(c2ccc3nc(-c4ccc5nc(-c6ccc(OC)cc6)[nH]c5c4)[nH]c3c2)CC1 | > 31.2 | > 31.2 | 7.8 (≈ 16.7 µM) | 31.2 (≈ 66.9 µM) | > 31.2 | > 31.2 | > 31.2 | > 31.2 | > 31.2 | > 31.2 | > 31.2 | > 31.2 | > 31.2 | – | – | – |
| C[C@@H](c1ncncc1F)[C@](O)(Cn1cncn1)c1ccc(F)cc1F [VORICONAZOLE] | 1.95 (≈ 5.58 µM) | – | 0.12 (≈ 0.344 µM) | < 0.03 | – | 0.12 (≈ 0.344 µM) | 3.9 (≈ 11.2 µM) | – | 7.8 (≈ 22.3 µM) | 1.95 (≈ 5.58 µM) | 0.03 (≈ 0.0859 µM) | 1.95 (≈ 5.58 µM) | 0.975 (≈ 2.79 µM) | – | – | – |
